system: Rattus norvegicus; assay: The compound was evaluated for hypotensive activity in anaesthetized Sprague Dawley rats on intravenous administration; format: functional; conditions: not given
Summary of the method: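 Male Sprague Dawley rats (280–350 g), pentobarbitone 60 mg/kg ip, ventilated; carotid blood pressure recorded. 15-min iv infusion via jugular vein, one per rat, vehicle PEG 200 with 0.01 N HCl diluted 1:10 in saline. Max MBP change over ≥30 min; two or more doses in 3–4 rats; dose giving 30 mmHg fall by linear regression vs log dose.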

Question: With `C/N=C(\S)[C@]1(c2cnc3ccccc3c2)CCCC[S+]1[O-]` (some centres not stated) as the compound, how does the ED30 read?
Answer: 0.04 mg/kg

Question: With `C/N=C(\S)[C@]1(c2ccc(Cl)c(Cl)c2)CCCC[S+]1[O-]` (some centres not stated) as the compound, how does the ED30 read?
Answer: 1.28 mg/kg

Question: With `C/N=C(\S)[C@]1(c2cccc(C#N)c2)CCCC[S+]1[O-]` (some centres not stated) as the compound, how does the ED30 read?
Answer: 0.63 mg/kg

Question: `CC1(C)Oc2ccc(C#N)cc2C(N2CCCC2=O)C1O` (configuration not stated) [CROMAKALIM] was tested. Which ED30 did it give?
Answer: 0.06 mg/kg

Question: For `CC/N=C(\S)[C@]1(c2cccnc2)CCCC[S+]1[O-]` (some centres not stated), which ED30 is on record?
Answer: 0.15 mg/kg

Question: For `C/N=C(\S)[C@]1(c2cccnc2)CCCCS1`, which ED30 is on record?
Answer: 1.5 mg/kg

Question: How did the ED30 turn out when `CCCC/N=C(\S)[C@]1(c2cccnc2)CCCC[S+]1[O-]` (some centres not stated) was run?
Answer: 1.5 mg/kg

species: Rattus norvegicus; assay: In vitro inhibitory concentration producing 90% reduction in maximum contraction produced by KCl (20 mmol) in isolated aorta of rat.; format: functional; conditions: not given
Summary of the method: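 Isolated aortic tissue recorded isometrically via force-displacement transducers; equilibrated 90 min at 2 g resting tension, contracted with 20 mmol KCl, then cumulative concentration-response relaxation, each concentration added once the prior maximal effect developed. Glibenclamide 5 μM tested for reversal of relaxation. Drugs dissolved in DMSO. Mean EC90 ± SEM, number of experiments given.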

Question: For `C/N=C(/S)[C@]1(c2cccnc2)CCCC[S@@+]1[O-]` (stereo in doubt; 8a) [APRIKALIM], which IC90 is on record?
Answer: 0.7 µM

Question: `C/N=C(/S)[C@]1(c2cccnc2)CCCC[S@@+]1[O-]` (stereo in doubt; 8b) [APRIKALIM] was tested. Which IC90 did it give?
Answer: 0.4 µM

Question: With `C/N=C(/S)[C@]1(c2cccnc2)CCCC[S@@+]1[O-]` (stereo in doubt; 8c) [APRIKALIM] as the compound, how does the IC90 read?
Answer: > 30 µM

same assay, conditions: Rattus norvegicus, Aorta

Question: Which IC90 does the source give for `N/N=C(\S)[C@]1(c2cccnc2)CCCC[S+]1[O-]` (some centres not stated) here?
Answer: > 30 µM

Question: `C/N=C(\S)C1(c2cccnc2)CCCCC1` was tested. Which IC90 did it give?
Answer: 3 µM

Question: How did the IC90 turn out when `C/N=C(\S)[C@]1(c2cnc3ccccc3c2)CCCC[S+]1[O-]` (some centres not stated) was run?
Answer: 0.06 µM

Question: How did the IC90 turn out when `C/N=C(\S)[C@]1(c2cccc(F)c2)CCCC[S+]1[O-]` (some centres not stated) was run?
Answer: 7 µM

Question: How did the IC90 turn out when `C/N=C(/S)[C@]1(c2cccnc2)CCCCS1(=O)=O` was run?
Answer: > 30 µM

Question: For `C/N=C(\S)[C@]1(c2cccnc2)CCCS1`, which IC90 is on record?
Answer: > 30 µM

Question: Which IC90 does the source give for `C/N=C(\S)[C@]1(c2cnc(-c3ccccc3)s2)CCCC[S+]1[O-]` (some centres not stated) here?
Answer: 4 µM

Question: How did the IC90 turn out when `CNC(=O)[C@]1(c2cccnc2)CCCC[S+]1[O-]` (some centres not stated) was run?
Answer: > 30 µM

Question: `[O-][S+]1CCCC[C@]1(CS)c1cccnc1` (some centres not stated) was tested. Which IC90 did it give?
Answer: > 30 µM

Question: For `C/N=C(\S)[C@]1(c2ccc(-c3ccccc3)cc2)CCCC[S+]1[O-]` (some centres not stated), which IC90 is on record?
Answer: 12 µM

Question: Which IC90 does the source give for `C/N=C(\S)[C@]1(c2ccc(Cl)c(Cl)c2)CCCC[S+]1[O-]` (some centres not stated) here?
Answer: 0.3 µM

Question: With `C/N=C(\S)[C@]1(c2cccc(C(N)=O)c2)CCCC[S+]1[O-]` (some centres not stated) as the compound, how does the IC90 read?
Answer: 12 µM

Question: For `O=C(O)CC/N=C(\S)[C@]1(c2cccnc2)CCCC[S+]1[O-]` (some centres not stated), which IC90 is on record?
Answer: > 30 µM

Question: How did the IC90 turn out when `C/N=C(\S)[C@]1(c2cccc(C#N)c2)CCCC[S+]1[O-]` (some centres not stated) was run?
Answer: 1.6 µM

Question: With `[O-][S+]1CCCC[C@]1(CO)c1cccnc1` (some centres not stated) as the compound, how does the IC90 read?
Answer: > 30 µM

Question: Which IC90 does the source give for `C/N=C(\S)C1(c2cccnc2)SCCCS1` here?
Answer: > 30 µM

Question: With `C/N=C(\S)[C@]1(c2cccnc2)OCCCS1` as the compound, how does the IC90 read?
Answer: > 30 µM

Question: `COC(=N)[C@]1(c2cccnc2)CCCC[S+]1[O-]` (some centres not stated) was tested. Which IC90 did it give?
Answer: > 30 µM

Question: `CC(C)/N=C(\S)[C@]1(c2cccnc2)CCCC[S+]1[O-]` (some centres not stated) was tested. Which IC90 did it give?
Answer: 10 µM

Question: With `C/N=C(\S)[C@]1(c2nc3ccccc3s2)CCCC[S+]1[O-]` (some centres not stated) as the compound, how does the IC90 read?
Answer: 29 µM

Question: Which IC90 does the source give for `C/N=C(\S)[C@]1(c2cccc(C(=O)O)c2)CCCC[S+]1[O-]` (some centres not stated) here?
Answer: > 30 µM

Question: Which IC90 does the source give for `C/N=C(\S)[C@]1(c2ccccn2)CCCC[S+]1[O-]` (some centres not stated) here?
Answer: > 30 µM

Question: For `C/N=C(\S)[C@]1(c2ccc(Cl)nc2)CCCC[S+]1[O-]` (some centres not stated), which IC90 is on record?
Answer: 0.3 µM

Question: For `C/N=C(\S)[C@]1(c2ccc3ccccc3c2)CCCC[S+]1[O-]` (some centres not stated), which IC90 is on record?
Answer: 2 µM

Question: Which IC90 does the source give for `COC(=O)CC/N=C(\S)[C@]1(c2cccnc2)CCCC[S+]1[O-]` (some centres not stated) here?
Answer: > 30 µM

Question: With `C/N=C(\S)C1(c2cccnc2)CCCC1` as the compound, how does the IC90 read?
Answer: 30 µM

Question: With `N#C[C@]1(c2cccnc2)CCCC[S+]1[O-]` (some centres not stated) as the compound, how does the IC90 read?
Answer: > 30 µM

Question: How did the IC90 turn out when `CC1(C)Oc2ccc(C#N)cc2C(N2CCCC2=O)C1O` (configuration not stated) [CROMAKALIM] was run?
Answer: 0.2 µM

Question: Which IC90 does the source give for `C/N=C(\S)[C@]1(c2ccc(Cl)cc2)CCCC[S+]1[O-]` (some centres not stated) here?
Answer: 2.8 µM

Question: With `CNC(=S)[C@]1(c2cccnc2)CCCC[S@+]1[O-]` as the compound, how does the IC90 read?
Answer: > 30 µM

Question: Which IC90 does the source give for `C/N=C(\S)[C@]1(c2cccc(C(F)(F)F)c2)CCCC[S+]1[O-]` (some centres not stated) here?
Answer: 0.8 µM

Question: Which IC90 does the source give for `CCC/N=C(\S)[C@]1(c2cccnc2)CCCC[S+]1[O-]` (some centres not stated) here?
Answer: 0.6 µM

Question: `[O-][S+]1CCCC[C@]1(/C(S)=N/c1ccccc1)c1cccnc1` (some centres not stated) was tested. Which IC90 did it give?
Answer: > 30 µM

Question: With `CC/N=C(\S)[C@]1(c2cccnc2)CCCC[S+]1[O-]` (some centres not stated) as the compound, how does the IC90 read?
Answer: 0.3 µM

Question: `C/N=C(\S)[C@]1(c2ccncc2)CCCC[S+]1[O-]` (some centres not stated) was tested. Which IC90 did it give?
Answer: 25 µM

Question: How did the IC90 turn out when `C/N=C(\S)[C@]1(c2cccnc2)CCCCS1` was run?
Answer: > 30 µM

Question: How did the IC90 turn out when `C/N=C(\S)[C@]1(c2ccccc2)CCCC[S+]1[O-]` (some centres not stated) was run?
Answer: 9.5 µM

Question: How did the IC90 turn out when `C/N=C(\S)[C@]1(c2ccns2)CCCC[S+]1[O-]` (some centres not stated) was run?
Answer: 7 µM

Question: For `C/N=C(\S)[C@]1(c2cccnc2)CCCO1`, which IC90 is on record?
Answer: > 30 µM

Question: `C/N=C(\SC)[C@]1(c2cccnc2)CCCC[S+]1[O-]` (some centres not stated) was tested. Which IC90 did it give?
Answer: > 30 µM

Question: Which IC90 does the source give for `CCCC/N=C(\S)[C@]1(c2cccnc2)CCCC[S+]1[O-]` (some centres not stated) here?
Answer: 8 µM

Question: `C/N=C(\S)[C@]1(c2cc(Cl)cc(Cl)c2)CCCC[S+]1[O-]` (some centres not stated) was tested. Which IC90 did it give?
Answer: 0.4 µM

Source: ChEMBL document CHEMBL1125300, “Synthesis and biological activity of trans(+-)-N-methyl-2-(3-pyridyl)-2-tetrahydrothiopyrancarbothioamide 1-oxide (RP 49356) and analogues: a new class of potassium channel opener” (1992)
